Converted amounts (≈) assume the structure as drawn. The source made the active and inactive calls. The calls are words filed in the database; no cut-off is given here.
Tests used:
Rhodotorula glutinis [1] = assay: Antifungal activity against Rhodotorula glutinis NCIM 3168 assessed as inhibition of fungal growth incubated for 48 to 72 hrs by broth microdilution susceptibility method; type: functional
In short: (§1)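 Tube micro-dilution in Sabouraud liquid medium. Stocks were made in DMSO and serially diluted twofold in broth to final […]. Tubes inoculated with organisms grown in potato dextrose broth and held 48-72 h at 30 C. MIC is the lowest concentration with no growth. DMSO and uninoculated-media controls were included, in triplicate.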

Aspergillus niger [2] = assay: Inhibition of CYP51 in Aspergillus niger NCIM 504 cells assessed as decrease in ergosterol biosynthesis at 31.5 ug/ml incubated for 72 hrs by spectrophotometric analysis
In short: (§2)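 A. niger inoculated into potato dextrose broth with compound, untreated control, shaken 72 h at 37 C. Cells centrifuged, washed and pellet wet weight taken. Saponified in 25% alcoholic KOH 1 h at 85 C, then sterols extracted into n-heptane. Extract diluted fivefold in ethanol and scanned at 240-300 nm. Ergosterol computed as % of wet weight from A281.5 and A230, in duplicate.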

Aspergillus niger [3] = assay: Inhibition of CYP51 in Aspergillus niger NCIM 504 cells assessed as ergosterol synthesis measured per gram wet weight at 31.5 ug/ml incubated for 72 hrs by spectrophotometric analysis (reference value: 0.0000290836%); parameters: scale not given: the % may be the effect or the level left; in short: as §2
Escherichia coli = assay: Antibacterial activity against Escherichia coli NCIM 2574 assessed as zone of inhibition at 80 ug/well incubated for 24 to 48 hrs by agar well diffusion method; type: functional; conditions: read-out: IZ
In short: (§3)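 Strains from NCIM kept on nutrient agar slants at 4 C and grown overnight at 37 C in nutrient broth. 500 microlitres of 24-48 h culture swabbed onto nutrient agar. Compounds in DMSO loaded into 5 mm wells, with a DMSO vehicle plate and streptomycin reference. Incubated 24-48 h at 37 C. Zone of inhibition measured in mm and averaged over 4 replicates.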

Proteus mirabilis = assay: Antibacterial activity against Proteus mirabilis NCIM 2388 assessed as zone of inhibition at 80 ug/well incubated for 24 to 48 hrs by agar well diffusion method; type: functional; in short: as §3
Rhodotorula glutinis [4] = assay: Antifungal activity against Rhodotorula glutinis NCIM 3168 assessed as zone of inhibition at 80 ug/well incubated for 48 to 72 hrs by agar well diffusion method; type: functional; conditions: read-out: IZ
In short: (§4)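 Fungi kept on potato dextrose agar slants and grown in potato dextrose broth. 500 microlitres of 48-72 h spore suspension swabbed onto Mueller Hinton agar. Compounds in DMSO loaded into 5 mm wells, with a DMSO vehicle plate and fluconazole/ravuconazole positive-control plate. Incubated 48-72 h at 30 C. Clear zone measured in mm, mean of five replicates.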

Candida albicans [5] = assay: Antifungal activity against Candida albicans NCIM 3100 assessed as inhibition of fungal growth incubated for 48 to 72 hrs by broth microdilution susceptibility method; type: functional; in short: as §1
Aspergillus niger [6] = assay: Antifungal activity against Aspergillus niger NCIM 504 assessed as inhibition of fungal growth incubated for 48 to 72 hrs by broth microdilution susceptibility method; type: functional; in short: as §1
Candida albicans [7] = assay: Antifungal activity against Candida albicans NCIM 3100 assessed as zone of inhibition at 80 ug/well incubated for 48 to 72 hrs by agar well diffusion method; type: functional; conditions: read-out: IZ; in short: as §4
Aspergillus niger [8] = assay: Antifungal activity against Aspergillus niger NCIM 504 assessed as zone of inhibition at 80 ug/well incubated for 48 to 72 hrs by agar well diffusion method; type: functional; conditions: for zone of inhibition at 80 µg/disc: read-out: IZ; in short: as §4
[9] = system: Staphylococcus epidermidis; assay: Antibacterial activity against Staphylococcus albus NCIM 2178 assessed as zone of inhibition at 80 ug/well incubated for 24 to 48 hrs by agar well diffusion method; type: functional; conditions: read-out: IZ; in short: as §3

| Compound | MIC (Rhodotorula glutinis [1]) [mg/L] | inhibition (Aspergillus niger [2]) | Activity (Aspergillus niger [3]) [%] | MIC (Candida albicans [5]) | MIC (Aspergillus niger [6]) [mg/L] | zone of inhibition at 80 µg/disc (Escherichia coli) [mm] | inhibition zone (IZ) (Proteus mirabilis) | zone of inhibition at 80 µg/disc (Rhodotorula glutinis [4]) [mm] | zone of inhibition at 80 µg/disc (Candida albicans [7]) [mm] | inhibition zone (IZ) (Aspergillus niger [8]) | zone of inhibition at 80 µg/disc [9] [mm] | zone of inhibition at 80 µg/disc (Aspergillus niger [8]) [mm] |
| --- | --- | --- | --- | --- | --- | --- | --- | --- | --- | --- | --- | --- |
| Cc1ccc(Cn2cc(-c3cn(-c4ccccc4)nc3-c3sc(-c4ccc(C)cc4)nc3C)nn2)cc1 | 125 (≈ 249 µM) | Active | 0 | 62.5 mg/L (≈ 124 µM) | 31.2 (≈ 62.2 µM) | 10.2 | inactive | 22.3 | 13 | inactive | 14.4 |  |
| Cc1ccc(-c2nc(C)c(-c3nn(-c4ccccc4)cc3-c3cn(Cc4ccc(Cl)cc4)nn3)s2)cc1 | 62.5 (≈ 119 µM) | Active | 0 | inactive | 31.2 (≈ 59.7 µM) | 13.6 | inactive | 19 | 10 |  | 12 | 16 |
| Cc1ccc(Cn2cc(-c3cn(-c4ccccc4)nc3-c3sc(-c4ccc(Cl)cc4)nc3C)nn2)cc1 | 125 (≈ 239 µM) |  |  | 250 mg/L (≈ 478 µM) | 125 (≈ 239 µM) | 12.4 | inactive | 11.4 | 13.8 |  | 12 | 11.4 |

Second part, led by results:

| MIC (Rhodotorula glutinis [1]) [mg/L] | inhibition (Aspergillus niger [2]) | Activity (Aspergillus niger [3]) [%] | MIC (Candida albicans [5]) | MIC (Aspergillus niger [6]) [mg/L] | Compound | zone of inhibition at 80 µg/disc (Escherichia coli) [mm] | inhibition zone (IZ) (Proteus mirabilis) | zone of inhibition at 80 µg/disc (Rhodotorula glutinis [4]) [mm] | zone of inhibition at 80 µg/disc (Candida albicans [7]) [mm] | inhibition zone (IZ) (Aspergillus niger [8]) | zone of inhibition at 80 µg/disc [9] [mm] | zone of inhibition at 80 µg/disc (Aspergillus niger [8]) [mm] |
| --- | --- | --- | --- | --- | --- | --- | --- | --- | --- | --- | --- | --- |
| 62.5 (≈ 122 µM) | Active | 0 | 125 mg/L (≈ 245 µM) | 31.2 (≈ 61.2 µM) | Cc1nc(-c2ccc(F)cc2)sc1-c1nn(-c2ccccc2)cc1-c1cn(Cc2ccc(F)cc2)nn1 | 12.2 | inactive | 13.3 | 12.8 |  | 11.8 | 11 |
| 62.5 (≈ 127 µM) | Active | 0 | 125 mg/L (≈ 254 µM) | 31.2 (≈ 63.4 µM) | Cc1nc(-c2ccc(F)cc2)sc1-c1nn(-c2ccccc2)cc1-c1cn(Cc2ccccc2)nn1 | 11.8 | inactive | 16 | 16.2 |  | 12.2 | 15.8 |
| 62.5 (≈ 123 µM) | Active | 0 | inactive | 31.2 (≈ 61.7 µM) | Cc1ccc(Cn2cc(-c3cn(-c4ccccc4)nc3-c3sc(-c4ccc(F)cc4)nc3C)nn2)cc1 | 9.6 | inactive | 16.2 | 12.2 |  | 13.7 | 13 |
